Results on 1 compound are retold here after ChEMBL document CHEMBL2390952, “Novel triazolo-pyrrolopyridines as inhibitors of Janus kinase 1” (Bioorg Med Chem Lett, 2013).

By inhibition is commonly meant the change of the read-out against control, counted positive when it falls. As usually defined, the Ki is the dissociation constant of the complex between target and ligand, obtained from inhibition or displacement. Read a low Ki as higher affinity. By AUC is commonly meant the area under the concentration-time curve, a measure of exposure. Broadly, the clearance is the rate of elimination divided by the concentration. Usually Cmax stands for the peak of the concentration-time curve. Broadly, the bioavailability is the share of a dose that reaches the circulation, judged against a reference dose that is usually intravenous. High values mean good availability, low ones poor availability. As a reminder, the half-life is how long it takes for the measured level to halve. One may read the logD as the decadic logarithm of the distribution of all forms, ionised or not, between an organic phase and buffer at a given pH. What is called Papp A→B is the apparent permeability from the apical to the basolateral side of a cell layer.

Molecules are shown by their SMILES.

Series [1] has as its target T1, Serine/threonine-protein kinase D1 (Homo sapiens) (UniProt Q15139).
T1 sequence (whole entry): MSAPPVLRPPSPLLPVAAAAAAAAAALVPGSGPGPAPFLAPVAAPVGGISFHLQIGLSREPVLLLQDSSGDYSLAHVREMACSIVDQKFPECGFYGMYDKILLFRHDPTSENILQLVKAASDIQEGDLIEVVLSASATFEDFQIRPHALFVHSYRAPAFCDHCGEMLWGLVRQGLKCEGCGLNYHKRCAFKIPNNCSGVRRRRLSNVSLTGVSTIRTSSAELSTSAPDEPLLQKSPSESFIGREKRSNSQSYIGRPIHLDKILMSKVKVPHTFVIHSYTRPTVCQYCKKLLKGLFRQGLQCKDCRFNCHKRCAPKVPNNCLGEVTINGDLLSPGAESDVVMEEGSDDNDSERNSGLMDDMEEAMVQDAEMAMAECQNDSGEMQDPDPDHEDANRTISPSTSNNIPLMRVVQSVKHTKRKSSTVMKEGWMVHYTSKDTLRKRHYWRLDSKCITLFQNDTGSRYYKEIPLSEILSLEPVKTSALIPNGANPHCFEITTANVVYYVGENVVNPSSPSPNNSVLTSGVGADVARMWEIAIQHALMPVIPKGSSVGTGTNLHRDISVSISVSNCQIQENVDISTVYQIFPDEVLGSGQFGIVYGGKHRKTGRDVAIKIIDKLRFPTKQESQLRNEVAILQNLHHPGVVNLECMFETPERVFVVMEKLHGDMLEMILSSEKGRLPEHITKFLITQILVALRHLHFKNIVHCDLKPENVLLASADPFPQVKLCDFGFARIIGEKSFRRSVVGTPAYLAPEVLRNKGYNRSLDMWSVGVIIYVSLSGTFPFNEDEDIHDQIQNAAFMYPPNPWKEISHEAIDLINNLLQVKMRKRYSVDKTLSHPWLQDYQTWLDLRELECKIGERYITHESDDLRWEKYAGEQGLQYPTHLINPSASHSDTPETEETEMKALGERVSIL
The series can be described thus: Inhibition of protein kinase D1 (unknown origin) relative to control. Conditions: concentration not given here. The essentials:
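Kinase selectivity panel of 50 non-JAK kinases. […] Percent inhibition scored, and enzymes inhibited by more than 40% were counted.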

Series [2] addresses T2, Tyrosine-protein kinase JAK3 (Homo sapiens, UniProt P52333).
T2 sequence (P52333 whole entry): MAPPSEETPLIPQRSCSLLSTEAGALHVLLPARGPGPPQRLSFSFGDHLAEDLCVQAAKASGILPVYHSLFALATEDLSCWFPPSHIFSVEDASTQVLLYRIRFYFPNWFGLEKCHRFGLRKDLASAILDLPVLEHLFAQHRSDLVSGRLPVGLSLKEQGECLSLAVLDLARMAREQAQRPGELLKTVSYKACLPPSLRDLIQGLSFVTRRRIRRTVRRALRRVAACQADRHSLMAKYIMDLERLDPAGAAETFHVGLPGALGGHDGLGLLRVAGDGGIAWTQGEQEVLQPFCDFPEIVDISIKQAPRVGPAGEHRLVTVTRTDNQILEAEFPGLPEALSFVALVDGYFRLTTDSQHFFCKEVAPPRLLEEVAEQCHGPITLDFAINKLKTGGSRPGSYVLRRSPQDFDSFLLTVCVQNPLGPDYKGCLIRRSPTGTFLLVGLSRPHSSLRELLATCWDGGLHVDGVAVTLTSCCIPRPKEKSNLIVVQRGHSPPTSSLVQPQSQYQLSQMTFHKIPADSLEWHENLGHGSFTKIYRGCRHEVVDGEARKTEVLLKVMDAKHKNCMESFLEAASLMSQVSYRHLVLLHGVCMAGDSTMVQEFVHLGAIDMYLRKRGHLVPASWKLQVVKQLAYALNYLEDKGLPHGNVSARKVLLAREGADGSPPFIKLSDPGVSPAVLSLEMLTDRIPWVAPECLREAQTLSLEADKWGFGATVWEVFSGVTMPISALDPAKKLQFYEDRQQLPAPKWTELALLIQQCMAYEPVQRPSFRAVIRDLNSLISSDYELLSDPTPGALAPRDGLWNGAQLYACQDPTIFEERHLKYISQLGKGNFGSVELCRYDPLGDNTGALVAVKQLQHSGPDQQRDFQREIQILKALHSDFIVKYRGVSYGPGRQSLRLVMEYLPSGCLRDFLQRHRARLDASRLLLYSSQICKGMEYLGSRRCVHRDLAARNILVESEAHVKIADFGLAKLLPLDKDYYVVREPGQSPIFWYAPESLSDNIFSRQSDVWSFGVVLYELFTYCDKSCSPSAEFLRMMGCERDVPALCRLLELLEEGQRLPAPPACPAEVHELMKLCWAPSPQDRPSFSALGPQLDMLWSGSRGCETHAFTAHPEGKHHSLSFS
The series can be described thus: Inhibition of JAK3 (unknown origin).

A short description of series [3]: AUC in Sprague-Dawley rat at 5 mg/kg, po. The class given is ADME, organism-based. More on the design: dose 5 mg/kg, route oral. To be noted: plasma. The essentials: (§1)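 Rat pharmacokinetics given as mean profiles from three animals. Values normalized to 1 mg/kg iv and 5 mg/kg po. Clearance is plasma clearance after iv dosing.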
Series [4] can be described thus: Clearance in Sprague-Dawley rat at 1 mg/kg, iv. Format: ADME, organism-based. The arrangement: dose 1 mg/kg, route intravenous. Conditions: in vivo. The essentials:
as §1

Series [5] in a line: Cmax in Sprague-Dawley rat at 5 mg/kg, po. The class given is ADME, organism-based. More on the design: dose 5 mg/kg, route oral. To be noted: in vivo. The procedure, abridged: as §1
A short description of series [6]: Oral bioavailability in Sprague-Dawley rat at 5 mg/kg. Format: ADME, organism-based. Conditions: in vivo. The procedure, abridged:
as §1

Series [7] in a line: Half life in human liver microsomes. The class given is ADME, Microsome. The procedure, abridged: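 Half-life measured by incubation with in vitro preparations of human liver microsomes.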
A general note: Microsomes from liver hold many membrane-bound enzymes, among them those of drug oxidation.

Series [8] can be described thus: Lipophilicity, log D of the compound at pH 7.2. Format: physicochemical. To be noted: buffer. The procedure, abridged:
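Log D determined experimentally at pH 7.2.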

Series [9] in a line: Apparent permeability from apical to basolateral side in MDCK cells. Format: ADME, cell-based, Canis lupus familiaris. To be noted: dog. The essentials: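 MDCK cells grown in transwell culture. Apparent permeability measured in the apical-to-basolateral direction and reported as the arithmetic mean of at least two separate determinations.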

`N#CCCN[C@H]1CC[C@H](n2nnc3cnc4[nH]ccc4c32)CC1` displayed an inhibition in series [1] of 44%. The compound further returned an inhibitory constant (Ki) in series [2] of 122 nM. In addition, the AUC in series [3] turned out to be 1.4 µM·h. The same compound showed a clearance in series [4] of 88 mL/min/kg. This compound gave a Cmax in series [5] of 900 nM. In series [6], this compound came in with a bioavailability of 44%. This compound showed a half-life in series [7] of 2.3 h. Also, the log distribution coefficient (logD) in series [8] amounted to 1.05. Also, the Papp A→B in [9] was determined as 7.2 ×10⁻⁶ cm/s.
